Rows were chosen to be rich in hits. Some 2.4% of all compounds tested hit in one or more screens of this group.
pCIP destab: lowers stability of the mouse p/CIP coactivator protein | decrease of EGFP signal, % at 10 µM | F442A p/CIP-EGFP cells, EGFP fluorescence, 16 h | 290,000 tested, 0.01% active;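 active = EGFP signal decrease of at least 30% at 10 µM or well 3 SD below plate mean, unless failing retest; inactive = the rest, including hits failing retest or dose response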
T cruzi inh: T. cruzi replication inhibition | AID 1885 | T. cruzi beta-gal in NIH3T3, luminescence, 90 h | 300,000 tested, 1.4% active | inhibition, % (test concentration not listed);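 active = mean inhibition across valid replicates above about 55%, limit read from the data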;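 also: signal also drops with host cell toxicity which is not excluded here; 0% = plate median of DMSO wells and 100% = zero luminescence signal; higher percent means less beta-gal luminescence so fewer parasites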
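Assay system: NIH/3T3 fibroblasts plus reporter T. cruzi. Amount: NIH/3T3 cells, 5,000 per well. Buffer or medium: DMEM, 2% fetal bovine serum. Doses: compound pinned at 50 nL/well, DMSO. Schedule: ≥90 h infection period, 3 h prior cell attachment. Signal: luminescent β-galactosidase signal after 60 min lysis. Read-out: parasite load inhibition, %.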
Cardio protect: modulators protecting cardiomyocytes from myocardial damage; H9c2 cardiomyocytes, H2O2 injury protection, ATPLite, 2 h; protection from H2O2 cell death, % at 20 µM; 360,000 tested, 0.63% active;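 active = compounds giving at least 50% protection of heart cells from peroxide-induced death in the single-dose screen, raw or plate-pattern-corrected value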;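 also: 0% = DMSO wells with peroxide and 100% = DMSO wells without peroxide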
CTSL1 counter: blocks F. hepatica cathepsin L1 in PFM18AAP counter-screen; recombinant F. hepatica cathepsin L1, Z-Leu-Arg-MCA fluorescence; inhibition, % at 5.96 µM; 300,000 tested, 0.49% active;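 active = inhibition above the mean of all tested compounds plus 3 SD, set per screening campaign, cut at about 17% in these data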;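 also: 0% = plate median of test compound wells and 100% = 1 µM Z-Phe-Ala-diazomethylketone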
GASC-1 inh: blocks human GASC-1 demethylase activity. Q9H3R0. GST-JMJD2C(1-420) H3K9me3 demethylation, DELFIA europium. inhibition, % at 2.35 µM. 330,000 tested, 0.069% active;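 active = more than half of a compound's replicate wells show inhibition beyond 50%, single wells judged on their own value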;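 also: signal counts dimethyl H3K9 product captured on neutravidin plate; 0% = median of DMSO wells and 100% = 0.3 times that DMSO median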
Target sequence (Q9H3R0 1-420 limits assumed): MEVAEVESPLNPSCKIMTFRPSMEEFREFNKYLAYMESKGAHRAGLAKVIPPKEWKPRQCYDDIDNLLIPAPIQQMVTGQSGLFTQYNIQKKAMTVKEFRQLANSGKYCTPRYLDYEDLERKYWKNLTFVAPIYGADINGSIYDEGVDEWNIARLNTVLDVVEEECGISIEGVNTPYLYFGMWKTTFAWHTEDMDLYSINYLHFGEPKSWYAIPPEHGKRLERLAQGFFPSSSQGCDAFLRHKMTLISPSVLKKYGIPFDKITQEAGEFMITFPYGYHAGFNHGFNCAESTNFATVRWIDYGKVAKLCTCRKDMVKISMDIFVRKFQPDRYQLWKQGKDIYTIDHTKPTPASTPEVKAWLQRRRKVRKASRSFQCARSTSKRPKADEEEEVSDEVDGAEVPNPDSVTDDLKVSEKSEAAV
PP5 inh: PP5 (human) phosphatase inhibition; P53041; purified PP5c, OMFP substrate fluorescence; inhibition, % at 6.7 µM; 320,000 tested, 0.18% active; AID 1987;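 active = inhibition above the campaign's mean inhibition across all tested compounds plus 3 SD, cut at about 9.5% in these data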;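 also: 0% = DMSO only and 100% = 100 µM cantharidin control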
* = called active by the depositor; . = not tested or not shown; ! = not active in a repeat.

SMILES	pCIP destab	T cruzi inh	Cardio protect	CTSL1 counter	GASC-1 inh	PP5 inh
CN(CC(=O)NCCc1ccc(S(N)(=O)=O)cc1)CC(=O)Nc1cccc(F)c1	.	.	-5	.	.	.
Cc1cc(C)n(CCNS(=O)(=O)c2ccc(C)c(C)c2)n1	-2	0	-7	2	1	0
O=C1c2cccc3cc([N+](=O)[O-])cc(c23)C(=O)N1c1ccccc1O	-17	58*	-1	4	5	1
CC1CCN(c2ccc(/C=C(\C#N)c3nn(-c4ccccc4)c(N)c3C#N)cc2[N+](=O)[O-])CC1	-12	44	1	3	-5	-4
COc1ccc([N+](=O)[O-])cc1NC(=O)C(C)OC(=O)CN1C(=O)C2CC=CCC2C1=O (stereo not drawn)	.	1	1	6	3	2
O=C1C(Cl)=C(N2CCOCC2)C(=O)N1c1ccccc1F	-2	-8	2	30*	20	2
Cc1ccccc1Nc1nc(-c2cccnc2)nc2ccccc12	-14	59*	2	6	21	3
CCCCC(=O)NC(c1cccc([N+](=O)[O-])c1)c1ccc2cccnc2c1O (stereo not drawn)	.	.	39	.	.	.
Cc1cccc(OCCCCCn2ccnc2)c1	8	57*	-3	1	-1	1
NCCCS(=O)(=O)O	5	-16	4	19*!	9	2
Cc1cc(N2CCN(C)CC2)ccc1NC(=O)c1cccc(S(=O)(=O)N2CCc3ccccc3C2)c1	1	75*	-19	0	-17	4
O=C(Nc1ccc(N2CCOCC2)cc1)c1ccc(Cl)c(S(=O)(=O)N2CCCC2)c1	.	.	-22	.	3	-2
CCCCC(=O)NC(c1ccco1)c1cc(Cl)c2cccnc2c1O (stereo not drawn)	-13	63*	31	-1	-30	-4
O=C(O)/C=C/S(=O)(=O)c1ccc2ccccc2c1	9	-8	9	54*	3	-1
COc1ccc(O)c(/C=N/NC(=O)c2ccc(CSc3nc(C)cc(C)n3)cc2)c1	-2	41	57*	2	13	1
CC(C)Cc1ccc(CN2CCC(n3nccc3NC(=O)C3CCCC3)CC2)cc1	7	59*	-4	-2	-6	3
CC(C)=CCc1cc2c(=O)c3c(O)c4c(cc3oc2c(O)c1O)OC(C)C4(C)C (stereo not drawn)	.	67*	.	2	1	5
CCOc1ccc(C(=O)c2cc([N+](=O)[O-])ccc2Cl)cc1	-10	5	-12	5	-3	6
COc1ccc(C(CC(=O)O)c2ccc3c(c2)OCO3)cc1 (stereo not drawn)	5	-5	2	-6	4	1
Cc1ccc(NC(=O)C2C3CCC(O3)C2C(=O)O)cc1C (stereo not drawn)	-15	-15	5	0	0	83*
Cc1cc(OCC(=O)OCC(=O)c2ccc[nH]2)ccc1Cl	.	.	-1	.	.	.
COc1ccc(N=C2S/C(=C\c3ccc(OCC(=O)O)cc3)C(=O)N2CCc2c[nH]c3ccccc23)cc1	-1	0	-5	.	2	.
COc1ccccc1NS(=O)(=O)c1cc(NC(=O)Cc2n[nH]c(=O)c3ccccc23)ccc1Cl	.	.	70*	.	-8	.
O=C(CNC(=O)c1ccco1)OC(C(=O)c1ccccc1)c1ccccc1 (stereo not drawn)	-21	.	5	19*	1	2
CSc1nsc(SC)c1C(=O)N1CCN(S(=O)(=O)c2ccc(C)cc2)C1C(C)C (stereo not drawn)	-4	7	83*	-3	-18	3
CC1=C(C(=O)Nc2ccccc2F)C(c2ccsc2)C2=C(CC(c3ccccc3)CC2=O)N1 (stereo not drawn)	1	56*	9	-2	-29	5
CN(C)c1cccc(C(=O)NNC(=O)C23CC4CC(CC(C4)C2)C3)c1	.	.	-1	.	0	.
NC(N)=N/N=C/c1ccc(OCc2ccccc2)c(OCc2ccccc2)c1	-12	0	-22	2	9	6

Screens deposited in PubChem by several laboratories.
